Measured values as given in PubChem BioAssay.
Records with an inconclusive call do not appear.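 How the source made its calls, unless noted: active means growth inhibition above 25% in both replicates, a cutoff set 3 SD above the mean; inconclusive means above 25% in only one replicate; inactive means the rest.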

Legend:
[1] = OD615 S. cerevisiae growth inhibition, permissive medium, pilot counter-assay, permissive growth control for S. cerevisiae lifespan shortening project (AID 705); settings: OD615, 24 h, at 10 µM, stronger effect = higher value
Method in brief: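 System – S. cerevisiae with engineered DeaD lifespan system · Buffer or medium – SC raffinose/galactose permissive medium · Schedule – cells pre-grown 4 h, then 24 h compound exposure, 30 °C humidified · Technique – culture turbidity as optical density at 615 nm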

[2] = Restrictive medium S. cerevisiae growth inhibition, OD615, pilot screen of yeast lifespan reduction project, restrictive growth control (AID 706;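 active means growth inhibition above a set limit, 3 SD over mean compound inhibition, in both replicates, cut at about 43% in these data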;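 further: modified DeaD lifespan yeast strain shifted to restrictive glucose medium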); settings: OD615, 48 h, at 10 µM, stronger effect = higher value
Method in brief: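 Material: engineered S. cerevisiae DeaD strain / Medium: glucose-based CSMM-D restrictive medium / Compound: single dose of 10 µM compound final, 0.25% DMSO / Timing: 4 h pre-incubation, 48 h exposure at 30 °C / Technique: OD615 absorbance reading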

[3] = viability gain of MRP-1-high H69AR cells under doxorubicin, pilot screen, MRP-1 activator project, CellTiter-Glo, duplicate (AID 807;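 active means viability increase at or above a cutoff of the median across tested compounds plus 3 SD, cut at about 8.5% in these data, passing the limit was not always enough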;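 further: compound pretreatment 18-22 h then 72 h combined with doxorubicin; 0% = doxorubicin alone and 100% = vehicle without doxorubicin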); settings: H69AR viability with doxorubicin, CellTiter-Glo luminescence; at 10 µM; stronger effect = higher value
[4] = growth suppression of beta-catenin knockout HCT116, pilot screen, human colon tumor cells (AID 823;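 active means cell viability at or below a set limit in both duplicate runs, the limit being the all-compound median minus 4 SD, cut at about 23% in these data, passing the limit was not always enough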;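 further: 0% = wells killed by 20 µM Hyamine and 100% = untreated DMSO cell wells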); settings: CellTiter-Glo, 60 h, at 10 µM, stronger effect = lower value
[5] = growth suppression of PTEN-deleted HCT116, pilot screen, cell-based, HCT116 clonal line, CellTiter-Glo (AID 824;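 active means viability at or below 27.92% in each of two runs, the all-compound median minus 4 SD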;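 further: 0% = 20 µM Hyamine control and 100% = vehicle cell control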); settings: 60 h, at 10 µM, stronger effect = lower value
[6] = inhibitors of the yeast RAM network, pilot screen, dse1pr::URA3 reporter, 5-FOA selection (AID 869;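 active means inhibition over a set limit, the all-compound mean plus 3 SD, in both replicate runs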;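 further: 0% = DMSO wells with no growth and 100% = 10 µM 1-NA-PP1 with full growth; RAM network block rescues cells from 5-FOA so hits raise OD615 growth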); settings: S. cerevisiae dse1pr::URA3 5-FOA growth, OD615, 2 d; at 10 µM; stronger effect = higher value; strain carries analog-sensitive mutant Cbk1 kinase
[7] = RAM signaling pathway blockade in yeast – S. cerevisiae, Pdr1DBD-CYC8 efflux-inhibited sensitized strain, primary screen (AID 1298;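 active means RAM network inhibition above 8.4% in each of two replicates, 3 SD over the compound average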;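 further: 0% = DMSO untreated cells without growth and 100% = 10 µM 1-NA-PP1 full growth; higher means more yeast growth rescued from 5-FOA killing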); settings: S. cerevisiae cbk1-as DSE1-URA3 strain, 5-FOA growth OD615, 2 d; at 50 µM; stronger effect = higher value

CCn1c(-c2ccccc2O)n[nH]c1=S
inactive: growth inhibition [1] 1.96% | growth inhibition [2] 25.6% | viability increase [3] -0.52% | viability [4] 93.7% | viability [5] 95.4% | inhibition [6] -0.54% | RAM network inhibition [7] 0.81%

O=C(NCCN1CCc2ccccc2C1)Nc1ccc(F)cc1
inactive: growth inhibition [1] -4.88% | growth inhibition [2] -2.83% | viability increase [3] -3.99% | viability [4] 105% | viability [5] 100% | inhibition [6] 2.19% | RAM network inhibition [7] 2.62%

Cc1nn(C)c(C)c1S(=O)(=O)N(CC(=O)NCc1cccs1)c1ccc(C(C)C)cc1
inactive: growth inhibition [1] -16.9% | growth inhibition [2] -13.5% | viability increase [3] -3.06% | viability [4] 99% | viability [5] 87.5% | inhibition [6] 2.2% | RAM network inhibition [7] 8.44%

O=C(CCS(=O)(=O)c1cccc2nonc12)NCCc1ccccc1Cl
inactive: growth inhibition [1] -1.5% | growth inhibition [2] -9.76% | viability increase [3] -5.15% | viability [4] 91.2% | viability [5] 82.9% | inhibition [6] 1.33% | RAM network inhibition [7] 4.14%

COc1ccccc1-c1cc(C2CC2)nc(N)c1C#N
inactive: growth inhibition [1] -20.8% | growth inhibition [2] -19.3% | viability increase [3] -3.86% | viability [4] 94.7% | viability [5] 94.2% | inhibition [6] -0.08% | RAM network inhibition [7] 3.76%

CCCC(=O)N1CC(=O)Nc2ccc(F)cc2C1c1ccccc1 (configuration not stated)
inactive: growth inhibition [1] -5.99% | growth inhibition [2] -15.7% | viability increase [3] -1.01% | viability [4] 111% | viability [5] 92.6% | inhibition [6] 3.18% | RAM network inhibition [7] 3.75%

Cc1ccc2c(c1)C1(C(=O)N2C)N2CC3(C)CN1CC(C)(C2)C3=O (configuration not stated)
inactive: growth inhibition [1] 6.63% | growth inhibition [2] 0.76% | viability increase [3] -2.2% | viability [4] 99.1% | viability [5] 99% | inhibition [6] 1.27% | RAM network inhibition [7] 0.11%

COc1cc2[nH]c(=O)n(CCC(=O)NCc3cccnc3)c(=O)c2cc1OC
inactive: growth inhibition [1] -19.1% | growth inhibition [2] -23.9% | viability increase [3] -1.46% | viability [4] 98.7% | viability [5] 95.8% | inhibition [6] 2.92% | RAM network inhibition [7] 2.26%

CC1=C(C(=O)OCC2CCCO2)C(c2ccccc2)NC(=O)N1 (configuration not stated)
inactive: growth inhibition [1] -9.26% | growth inhibition [2] -17.9% | viability increase [3] -0.06% | viability [4] 103% | viability [5] 99.8% | inhibition [6] 1.33% | RAM network inhibition [7] -0.93%

CSc1cccc(NS(=O)(=O)c2cccc3nsnc23)c1
inactive: growth inhibition [1] -5.26% | growth inhibition [2] -8.19% | viability increase [3] -0.51% | viability [4] 88.6% | viability [5] 93.3% | inhibition [6] 0.885% | RAM network inhibition [7] 2.44%

O=C(CN1CCOc2ccccc21)N1CCCC1
inactive: growth inhibition [1] -21.1% | growth inhibition [2] -8.8% | viability increase [3] -5.56% | viability [4] 100% | viability [5] 90.5% | inhibition [6] 0.98% | RAM network inhibition [7] 1.32%

CC(=O)c1ccc(NC(=O)C2CCCN2S(=O)(=O)c2cccc3cccnc23)cc1 (configuration not stated)
inactive: growth inhibition [1] -11.2% | growth inhibition [2] -8.78% | viability increase [3] -1.7% | viability [4] 98.1% | viability [5] 95.8% | inhibition [6] 0.505% | RAM network inhibition [7] 5.11%

O=C(C1CCN(S(=O)(=O)c2ccc(F)cc2)CC1)N1CC=C(c2ccccc2)CC1
inactive: growth inhibition [1] -0.895% | growth inhibition [2] -21% | viability increase [3] -2.73% | viability [4] 91% | viability [5] 89.7% | inhibition [6] 1.03% | RAM network inhibition [7] 1.27%

Cc1cc(C)cc(NC(=O)CSc2nnc(-c3ccccc3)n2N)c1
inactive: growth inhibition [1] 5.25% | growth inhibition [2] 7.08% | viability increase [3] -3.11% | viability [4] 98.1% | viability [5] 97.1% | inhibition [6] 2.74% | RAM network inhibition [7] 4.66%

CC(=O)c1sc(N2C(=O)c3oc4ccccc4c(=O)c3C2c2ccc(C)o2)nc1C (configuration not stated)
inactive: growth inhibition [1] 3.87% | growth inhibition [2] 6.34% | viability increase [3] -3.31% | viability [4] 96.1% | viability [5] 94.3% | inhibition [6] 1.98% | RAM network inhibition [7] -0.52%

COC(=O)c1c(C)nc(C)c2c(=O)oc3ccccc3c12
inactive: growth inhibition [1] 3.52% | growth inhibition [2] 15.3% | viability increase [3] 0.64% | viability [4] 102% | viability [5] 104% | inhibition [6] 2.04% | RAM network inhibition [7] 1.99%

CCCCN(C)C(=O)c1ccc2c(c1)N(CC)C(=O)c1ccccc1S2(=O)=O
inactive: growth inhibition [1] -2.31% | growth inhibition [2] 3.19% | viability increase [3] -1.45% | viability [4] 87.8% | viability [5] 91.2% | inhibition [6] 1.74% | RAM network inhibition [7] 4.11%

O=C(CSCC(=O)N1CCOCC1)Nc1ccccc1
inactive: growth inhibition [1] -11.4% | growth inhibition [2] -8.24% | viability increase [3] -0.42% | viability [4] 97.2% | viability [5] 97.8% | inhibition [6] 0.42% | RAM network inhibition [7] 2.75%

c1coc(-c2nc(-c3ccco3)c(-c3ccco3)nc2-c2ccco2)c1
inactive: growth inhibition [1] -25.2% | growth inhibition [2] -38.9% | viability increase [3] -2.54% | viability [4] 97.6% | viability [5] 86.5% | inhibition [6] 2.14% | RAM network inhibition [7] 0.57%

CC(=NCc1ccccc1)C1=C(O)COC1=O
inactive: growth inhibition [1] 5.52% | growth inhibition [2] 8.4% | viability increase [3] -1.47% | viability [4] 100% | viability [5] 92.7% | inhibition [6] 1.06% | RAM network inhibition [7] 4.28%

Cc1nnc(SCC(=O)Nc2ccc3c(c2)OCO3)o1
inactive: growth inhibition [1] -0.465% | growth inhibition [2] -12% | viability increase [3] -5.27% | viability [4] 102% | viability [5] 95.1% | inhibition [6] 1.41% | RAM network inhibition [7] 4.08%

COc1cccc(C2CC(=O)NC(SC)=C2C#N)c1 (configuration not stated)
inactive: growth inhibition [1] -1.85% | growth inhibition [2] -4.75% | viability increase [3] -2.47% | viability [4] 98.7% | viability [5] 95.7% | inhibition [6] -0.015% | RAM network inhibition [7] 2.87%

COc1cc(C(=O)NCc2ccco2)c(Br)c(OC)c1OC
inactive: growth inhibition [1] -1.05% | growth inhibition [2] -12.5% | viability increase [3] -4.68% | viability [4] 98.3% | viability [5] 96% | inhibition [6] 0.865% | RAM network inhibition [7] -0.16%

CSc1nnc(Cn2c(=O)sc3ccccc32)n1C
inactive: growth inhibition [1] -4.88% | growth inhibition [2] -13% | viability increase [3] -1.82% | viability [4] 109% | viability [5] 99.4% | inhibition [6] 1.94% | RAM network inhibition [7] 6.98%

CCN1C(=O)N(CC)C(O)(c2ccccc2)C1(O)c1ccccc1 (configuration not stated)
inactive: growth inhibition [1] -12.7% | growth inhibition [2] -8.41% | viability increase [3] -2.16% | viability [4] 97.1% | viability [5] 94.8% | inhibition [6] 2.12% | RAM network inhibition [7] 6.55%

CCOC(=O)Cn1c(=O)oc2cc(S(=O)(=O)N3CCCC(C(=O)OCC)C3)ccc21 (configuration not stated)
inactive: growth inhibition [1] -2.33% | growth inhibition [2] -20.5% | viability increase [3] -1.74% | viability [4] 95.4% | viability [5] 90.7% | inhibition [6] 0.87% | RAM network inhibition [7] 1.99%

Oc1cc(Cc2ccccc2)cnc1CN1CCOCC1
inactive: growth inhibition [1] 1.49% | growth inhibition [2] 2.83% | viability increase [3] -0.73% | viability [4] 96.8% | viability [5] 87.3% | inhibition [6] 0.81% | RAM network inhibition [7] 1.51%

COc1cccc(N2CCN(C3CC(=O)N(c4ccc(Cl)cc4)C3=O)CC2)c1 (configuration not stated)
inactive: growth inhibition [1] -8.98% | growth inhibition [2] -2.62% | viability increase [3] -0.33% | viability [4] 96.2% | viability [5] 91.6% | inhibition [6] 0.57% | RAM network inhibition [7] 5.46%

CCN(CC(=O)NCc1ccc(F)cc1)C(=O)C1CCN(C(=O)Nc2ccccc2)CC1
inactive: growth inhibition [1] -2.92% | growth inhibition [2] -6.36% | viability increase [3] -0.13% | viability [4] 96.2% | viability [5] 98.6% | inhibition [6] 1.25% | RAM network inhibition [7] 0.37%

CCOC(=O)C1Cn2c(nc3c(c2=O)C(C)(CC)Cc2ccccc2-3)S1 (configuration not stated)
inactive: growth inhibition [1] -4.55% | growth inhibition [2] 5.55% | viability increase [3] -2.18% | viability [4] 82.1% | viability [5] 77.7% | inhibition [6] 1.5% | RAM network inhibition [7] 3.03%

CCN(CC)S(=O)(=O)c1ccc(NC2c3ccccc3C(=O)N2Cc2ccc3c(c2)OCO3)cc1 (configuration not stated)
inactive: growth inhibition [1] 1.96% | growth inhibition [2] -8.94% | viability increase [3] -2.84% | viability [4] 92.9% | viability [5] 93% | inhibition [6] -0.09% | RAM network inhibition [7] 5.92%

OCCCc1nc2ccccc2n1CCOc1ccccc1
inactive: growth inhibition [1] -10.4% | growth inhibition [2] 12.7% | viability increase [3] -0.86% | viability [4] 88.5% | viability [5] 94.6% | inhibition [6] 0.595% | RAM network inhibition [7] 2.86%

Cc1ccc(C2CC(c3ccccc3)n3ncnc3N2)cc1 (configuration not stated)
inactive: growth inhibition [1] 1.32% | growth inhibition [2] 6.08% | viability increase [3] 1.68% | viability [4] 99.9% | viability [5] 98.8% | inhibition [6] 0.06% | RAM network inhibition [7] 1.8%

COc1ccccc1N1CCN(C(CNS(=O)(=O)c2cccs2)c2cccnc2)CC1 (configuration not stated)
inactive: growth inhibition [1] -6.17% | growth inhibition [2] -25.5% | viability increase [3] -3.42% | viability [4] 87.8% | viability [5] 79.1% | inhibition [6] 1.8% | RAM network inhibition [7] 5.16%

COc1cc(NC(=O)CCCC(=O)OCC(F)(F)C(F)F)nc(OC)n1
inactive: growth inhibition [1] -5.42% | growth inhibition [2] -21.7% | viability increase [3] -0.22% | viability [4] 102% | viability [5] 98.9% | inhibition [6] 1.37% | RAM network inhibition [7] 0.92%

COc1cc(Br)c(CC(=O)O)cc1OC
inactive: growth inhibition [1] -24.6% | growth inhibition [2] -13.7% | viability increase [3] -0.03% | viability [4] 98.2% | viability [5] 97.1% | inhibition [6] 2.38% | RAM network inhibition [7] 3.76%
